Test results published in ChEMBL document CHEMBL1132401, “Glycosylation of fluoroquinolones through direct and oxygenated polymethylene linkages as a sugar-mediated active transport system for antimicrobials” (1999).
≈ marks a conversion by molar mass, not a printed value.

Experiments:
Enterococcus faecalis [1] = experiment: Minimum concentration required to prevent the growth of vancomycin resistant (VanB) Enterococcus faecalis strain A1081; format: functional; conditions: Enterococcus faecalis; read-out: MIC
Summary of the method: (§1)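 Agar dilution susceptibility testing per NCCLS guidelines against resistant clinical isolates, with nonresistant ATCC stock strains run as controls. Plates were read at 19–24 h of incubation. MIC reported in µg/mL.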

Enterococcus faecalis [2] = experiment: Minimum concentration required to prevent the growth of high level gentamicin and beta- lactamase resistant (HLGR, BLA+) Enterococcus faecalis strain A0090; format: functional; summary of the method: as §1
Staphylococcus aureus [3] = experiment: Minimum concentration required to prevent the growth of multiply resistant (MRSA) Staphylococcus aureus strain A0170; format: functional; summary of the method: as §1
Enterococcus faecium [4] = experiment: Minimum concentration required to prevent the growth of vancomycin resistant (VanB) Enterococcus faecium strain A1087; format: functional; conditions: Enterococcus faecium; read-out: MIC; summary of the method: as §1
Enterococcus faecalis [5] = experiment: Minimum concentration required to prevent the growth of nonresistant stock strain Enterococcus faecalis 29212 from American Type Culture Collection (ATCC); format: functional; summary of the method: as §1
Enterococcus faecalis [6] = experiment: Minimum concentration required to prevent the growth of vancomycin resistant (VanB) Enterococcus faecalis strain A1079; format: functional; summary of the method: as §1
Listeria monocytogenes [7] = experiment: Minimum concentration required to prevent the growth of Listeria monocytogenes strain A0183; format: functional
Summary of the method: (§2)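 Agar dilution susceptibility testing per NCCLS guidelines, covering clinical isolates (including resistant phenotypes) and nonresistant ATCC stock strains as controls. Plates read after 19–24 h of incubation. MIC reported in μg/mL.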

[8] = tested on: Staphylococcus epidermidis; experiment: Minimum concentration required to prevent the growth of multiply resistant Staphylococcus epidermidis (MRSE) coag.-neg. Staph. A0244; format: functional; summary of the method: as §1
[9] = tested on: Staphylococcus epidermidis; experiment: Minimum concentration required to prevent the growth of multiply resistant Staphylococcus epidermidis (MRSE) and cipro resistant (Cipro-R) coag.-neg. Staph. A0247; format: functional; summary of the method: as §1
Enterococcus faecalis [10] = experiment: Minimum concentration required to prevent the growth of vancomycin resistant (VanA) Enterococcus faecalis strain A0402; format: functional; conditions: Enterococcus faecalis; read-out: MIC; summary of the method: as §1
Pseudomonas aeruginosa [11] = experiment: Minimum concentration required to prevent the growth of Pseudomonas aeruginosa strain 28245; format: functional; summary of the method: as §2
[12] = tested on: Staphylococcus epidermidis; experiment: Minimum concentration required to prevent the growth of multiply resistant Staphylococcus epidermidis (MRSE) coag.-neg. Staph. A0245; format: functional; summary of the method: as §1
Escherichia coli [13] = experiment: Minimum concentration required to prevent the growth of cipro resistant (Cipro-R) Escherichia coli strain A3529; format: functional; summary of the method: as §2
Enterococcus faecium [14] = experiment: Minimum concentration required to prevent the growth of vancomycin resistant (VanA) Enterococcus faecium strain A1745; format: functional; summary of the method: as §1
Pseudomonas aeruginosa [15] = experiment: Minimum concentration required to prevent the growth of Pseudomonas aeruginosa strain 28215; format: functional; summary of the method: as §2
Enterococcus faecium [16] = experiment: Minimum concentration required to prevent the growth of vancomycin resistant (VanA) Enterococcus faecium strain A2320; format: functional; summary of the method: as §1
Enterococcus faecium [17] = experiment: Minimum concentration required to prevent the growth of vancomycin resistant (VanB) Enterococcus faecium strain A0803; format: functional; conditions: Enterococcus faecium; read-out: MIC; summary of the method: as §1
Escherichia coli [18] = experiment: Minimum concentration required to prevent the growth of cipro resistant (Cipro-R) Escherichia coli strain A3228; format: functional; summary of the method: as §2
[19] = tested on: Staphylococcus epidermidis; experiment: Minimum concentration required to prevent the growth of multiply resistant Staphylococcus epidermidis (MRSE) and cipro resistant (Cipro-R) coag.-neg. Staph. A0248; format: functional; summary of the method: as §1
Klebsiella pneumoniae = experiment: Minimum concentration required to prevent the growth of cipro resistant (Cipro-I) Klebsiella pneumoniae strain AM; format: functional; summary of the method: as §1
Escherichia coli [20] = experiment: Minimum concentration required to prevent the growth of cipro resistant (Cipro-R) Escherichia coli strain AA; format: functional; summary of the method: as §2
Klebsiella oxytoca [21] = experiment: Minimum concentration required to prevent the growth of cipro resistant (Cipro-R) Klebsiella oxytoca strain A3530
Enterococcus faecalis [22] = experiment: Minimum concentration required to prevent the growth of nonresistant stock strain Enterococcus faecalis 51299 from American Type Culture Collection (ATCC); format: functional; conditions: Enterococcus faecalis; read-out: MIC; summary of the method: as §1
Enterococcus faecalis [23] = experiment: Minimum concentration required to prevent the growth of vancomycin resistant (VanA) Enterococcus faecalis strain A0401; format: functional; conditions: Enterococcus faecalis; read-out: MIC; summary of the method: as §1
Escherichia coli [24] = experiment: Minimum concentration required to prevent the growth of nonresistant stock Escherichia coli strain 25922 from American Type Culture Collection (ATCC); format: functional; conditions: ATCC25922; summary of the method: as §2
Enterococcus faecalis [25] = experiment: Minimum concentration required to prevent the growth of high level gentamicin and beta- lactamase resistant (HLGR, BLA+) Enterococcus faecalis strain A0089; format: functional; conditions: Enterococcus faecalis; read-out: MIC; summary of the method: as §1
Staphylococcus aureus [26] = experiment: Minimum concentration required to prevent the growth of multiply resistant (MRSA) and cipro resistant (Cipro-R) Staphylococcus aureus strain A2043; format: functional; summary of the method: as §1
Enterococcus faecium [27] = experiment: Minimum concentration required to prevent the growth of nonresistant stock strain Enterococcus faecium 19434 from American Type Culture Collection (ATCC); format: functional; conditions: Enterococcus faecium; read-out: MIC; summary of the method: as §2
Staphylococcus aureus [28] = experiment: Minimum concentration required to prevent the growth of multiply resistant (MRSA) and cipro resistant (Cipro-R) Staphylococcus aureus strain A2800; format: functional; summary of the method: as §1
Staphylococcus aureus [29] = experiment: Minimum concentration required to prevent the growth of multiply resistant (MRSA) Staphylococcus aureus strain A0171; format: functional; summary of the method: as §1
Listeria monocytogenes [30] = experiment: Minimum concentration required to prevent the growth of Listeria monocytogenes strain A0182; format: functional; summary of the method: as §2
Staphylococcus aureus [31] = experiment: Minimum concentration required to prevent the growth of nonresistant stock strain Staphylococcus aureus 29213 from American Type Culture Collection (ATCC)
Klebsiella oxytoca [32] = experiment: Minimum concentration required to prevent the growth of cipro resistant (Cipro-R) Klebsiella oxytoca strain A3530; remark: listed apart in the source
[33] = Staphylococcus aureus, read-out: MIC
[34] = Listeria monocytogenes, read-out: MIC
[35] = Staphylococcus epidermidis, read-out: MIC
[36] = Escherichia coli, read-out: MIC

Row | Compound | MIC (Enterococcus faecalis [1]) | MIC (Enterococcus faecalis [2]) | MIC (Enterococcus faecalis [5]) | MIC (Enterococcus faecalis [6]) | MIC [9] | MIC (Enterococcus faecalis [10]) | MIC (Pseudomonas aeruginosa [11]) | MIC (Escherichia coli [18]) | MIC [19] | MIC (Enterococcus faecalis [22]) | MIC (Enterococcus faecalis [23]) | MIC (Escherichia coli [24]) | MIC (Enterococcus faecalis [25]) | MIC (Staphylococcus aureus [26]) | MIC (Enterococcus faecium [27]) | MIC (Staphylococcus aureus [28]) | also measured
1 | O=C(O)c1cn(C2CC2)c2cc(N3CCN(C4OC(CO)C(O)C(O)C4O)CC3)c(F)cc2c1=O (stereo in doubt; form 1) | 0.5 µg/mL (≈ 1.01 µM) | 1 µg/mL (≈ 2.03 µM) | 1 µg/mL (≈ 2.03 µM) | 1 µg/mL (≈ 2.03 µM) | > 32 µg/mL | 2 µg/mL (≈ 4.05 µM) | 1 µg/mL (≈ 2.03 µM) | > 32 µg/mL | > 32 µg/mL | 0.5 µg/mL (≈ 1.01 µM) | 2 µg/mL (≈ 4.05 µM) | < 0.03 µg/mL | 2 µg/mL (≈ 4.05 µM) | > 32 µg/mL | 8 µg/mL (≈ 16.2 µM) | > 32 µg/mL | MIC (Staphylococcus aureus [3]; [33]): 0.5 µg/mL (≈ 1.01 µM); MIC (Enterococcus faecium [4]): 4 µg/mL (≈ 8.11 µM); MIC (Listeria monocytogenes [7]; [34]): 2 µg/mL (≈ 4.05 µM); MIC [8, 35]: 1 µg/mL (≈ 2.03 µM); MIC [12, 35]: 0.5 µg/mL (≈ 1.01 µM); MIC (Escherichia coli [13]; [36]): 32 µg/mL (≈ 64.8 µM); MIC (Enterococcus faecium [14]): > 32 µg/mL; MIC (Pseudomonas aeruginosa [15]; Pseudomonas aeruginosa, read-out: MIC): 0.25 µg/mL (≈ 0.507 µM); MIC (Enterococcus faecium [16]): > 32 µg/mL; MIC (Enterococcus faecium [17]): 4 µg/mL (≈ 8.11 µM); MIC (Klebsiella pneumoniae; Klebsiella pneumoniae, read-out: MIC): 2 µg/mL (≈ 4.05 µM); MIC (Escherichia coli [20]; [36]): 8 µg/mL (≈ 16.2 µM); MIC (Klebsiella oxytoca [21]): 8 µg/mL (≈ 16.2 µM); MIC (Staphylococcus aureus [29]; [33]): 0.5 µg/mL (≈ 1.01 µM); MIC (Listeria monocytogenes [30]; [34]): 2 µg/mL (≈ 4.05 µM)
2 | O=C(O)c1cn(C2CC2)c2cc(N3CCN(CCO[C@@H]4O[C@@H](CO)[C@H](O)[C@H](O)[C@@H]4O)CC3)c(F)cc2c1=O | 16 µg/mL (≈ 29.8 µM) | 32 µg/mL (≈ 59.5 µM) | 32 µg/mL (≈ 59.5 µM) | 32 µg/mL (≈ 59.5 µM) | > 32 µg/mL | 32 µg/mL (≈ 59.5 µM) | > 32 µg/mL | > 32 µg/mL | > 32 µg/mL | 32 µg/mL (≈ 59.5 µM) | > 32 µg/mL | 1 µg/mL (≈ 1.86 µM) | > 32 µg/mL | > 32 µg/mL | > 32 µg/mL | > 32 µg/mL | MIC (Staphylococcus aureus [3]): 8 µg/mL (≈ 14.9 µM); MIC (Listeria monocytogenes [7]): > 32 µg/mL; MIC [8]: 32 µg/mL (≈ 59.5 µM); MIC (Staphylococcus aureus [31]): 8 µg/mL (≈ 14.9 µM); MIC [12]: 16 µg/mL (≈ 29.8 µM); MIC (Escherichia coli [13]): > 32 µg/mL; MIC (Pseudomonas aeruginosa [15]): 16 µg/mL (≈ 29.8 µM); MIC (Klebsiella pneumoniae): > 32 µg/mL; MIC (Escherichia coli [20]): > 32 µg/mL; MIC (Klebsiella oxytoca [32]): > 32 µg/mL; MIC (Staphylococcus aureus [29]): 8 µg/mL (≈ 14.9 µM); MIC (Listeria monocytogenes [30]): > 32 µg/mL
